# Assay results reported in paper PMC3235361 (Biochemistry, 2011).
# How the values were obtained:
# [1] = tested on: rat primary cortical or hippocampal neurons; experiment: Toxicity compared with WT Aβ across MTT and LDH assays, rat primary neurons; assay type: cell-based; conditions: 10 μM, 48 h
# Outline: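 E18 rat cortical or hippocampal neurons on poly-D-lysine in DMEM/10% FBS; 5 μM cytosine arabinoside from 24 h; treated at day 6. HFIP-treated peptide films dissolved in 60 mM NaOH, diluted in medium (final NaOH ≤6 mM), sonicated; 10 μM final, 48 h. MTT: 4 h at 37°C, stop overnight, OD; 3 experiments. LDH release: 6 experiments. 6 wells/point; normalized to NaOH-medium control; ANOVA/Tukey.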
# [2] = tested on: differentiated PC-12 cells; experiment: Neuroprotection against Aβ42, MTT assay, differentiated PC-12 cells; assay type: cell-based; conditions: both isomers to a similar extent, data not shown
compound,measurement,setting,value
[Met(O)^35]Aβ42 [Aβ42-Met(O)],toxicity compared with the WT Aβ form (in words),[1],significantly less toxic
CC(=O)N[C@@H](CC[S+](C)[O-])C(=O)O (stereo partly drawn) [Ac-L-Met(O)],"protection against Aβ-induced toxicity, MTT (in words)",[2],significantly protected
CC(=O)N[C@H](CC[S+](C)[O-])C(=O)O (stereo partly drawn) [Ac-D-Met(O)],"protection against Aβ-induced toxicity, MTT (in words)",[2],significantly protected
